Laboratory results: ChEMBL document CHEMBL3102849, “A heat shock protein 90 inhibitor that modulates the immunophilins and regulates hormone receptors without inducing the heat shock response” (Bioorg Med Chem Lett, 2014)
The source made the active and inactive calls. No cut-off for these calls is given here. Residues, ends and D or L forms follow the SMILES beside them.

Columns and labels:
[1] = biological target: Heat shock protein HSP 90-beta (Homo sapiens) (UniProt P08238); assay: Inhibition of Hsp90 in human HeLa cells assessed as downregulation of FKBP52 protein level at 50 uM after 30 hours by Western blotting analysis; format: cell-based
Summary of the method: (§1)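 HeLa cells treated at 5μM and 50μM; lysates western blotted for FKBP51, FKBP52 and glucocorticoid receptor; bands normalized to GAPDH and compared with DMSO control; n≥3, mean±SEM.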

[2] = biological target: Heat shock protein HSP 90-beta (Homo sapiens) (UniProt P08238); assay: Inhibition of Hsp90 in human HeLa cells assessed as change in FKBP51 protein level at 50 uM after 30 hours by Western blotting analysis; format: cell-based; summary of the method: as §1
[3] = biological target: Heat shock protein HSP 90-beta (Homo sapiens) (UniProt P08238); assay: Binding affinity to human Hsp90 assessed as inhibition of interaction with His/GST-tagged recombinant co-chaperone Cyp40 at 10 uM preincubated for 1 hr followed by co-chaperone addition measured after 1 hr by Western blotting analysis
Summary of the method: (§2)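 Purified native hsp90 combined with purified TPR co-chaperone (FKBP51, FKBP52, HOP, Unc45, CHIP, Cyp40 or TOM70), with increasing compound, 0–10 μM; hsp90–co-chaperone binding measured across the range.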

[4] = biological target: Heat shock protein HSP 90-beta (Homo sapiens) (UniProt P08238); assay: Binding affinity to human Hsp90 assessed as inhibition of interaction with His/GST-tagged recombinant co-chaperone TOM70 at 10 uM preincubated for 1 hr followed by co-chaperone addition measured after 1 hr by Western blotting analysis; summary of the method: as §2
[5] = biological target: Heat shock protein HSP 90-beta (Homo sapiens) (UniProt P08238); assay: Binding affinity to human Hsp90 assessed as inhibition of interaction with His/GST-tagged recombinant co-chaperone CHIP at 10 uM preincubated for 1 hr followed by co-chaperone addition measured after 1 hr by Western blotting analysis; summary of the method: as §2
[6] = biological target: Heat shock protein HSP 90-beta (Homo sapiens) (UniProt P08238); assay: Inhibition of Hsp90 in human HeLa cells assessed as downregulation of HSF1 protein expression at 5 uM to 50 uM after 30 hours by Western blotting analysis relative to DMSO-treated control; format: cell-based
Summary of the method: (§3)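 HeLa cervical carcinoma cells treated at 5μM and 50μM; cell lysates probed for the heat shock response proteins hsp70, hsp90 and HSF1 by western blot, compared with DMSO.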

[7] = biological target: Heat shock protein HSP 90-beta (Homo sapiens) (UniProt P08238); assay: Inhibition of Hsp90 in human HeLa cells assessed as downregulation of Hsp90 protein expression at 5 uM to 50 uM after 30 hours by Western blotting analysis relative to DMSO-treated control; format: cell-based; summary of the method: as §3
[8] = biological target: Heat shock protein HSP 90-beta (Homo sapiens) (UniProt P08238); assay: Inhibition of Hsp90 in human HeLa cells assessed as change in Hsp70 protein expression at 5 uM to 50 uM after 30 hours by Western blotting analysis; format: cell-based; summary of the method: as §3
[9] = biological target: Heat shock protein HSP 90-beta (Homo sapiens) (UniProt P08238); assay: Inhibition of Hsp90 (unknown origin) at 50 uM preincubated for 1 hr followed by denatured luciferase addition measured at 120 mins by bright glo luciferase refolding assay in presence of Hsp70/Hsp40/HOP relative to control
Summary of the method: (§4)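 Pure-protein refolding: heat-denatured firefly luciferase incubated with 0.5μM hsp90, 1μM hsp70, 0.2μM hsp40 and 0.1μM HOP; compound at 50μM; luciferase activity followed over time, expressed versus control; n=3, mean±SEM.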

[10] = biological target: Heat shock protein HSP 90-beta (Homo sapiens) (UniProt P08238); assay: Inhibition of Hsp90 (unknown origin) at 50 uM preincubated for 1 hr followed by denatured luciferase addition measured at 105 mins by bright glo luciferase refolding assay in presence of Hsp70/Hsp40/HOP relative to control; summary of the method: as §4
[11] = biological target: Heat shock protein HSP 90-beta (Homo sapiens) (UniProt P08238); assay: Inhibition of Hsp90 (unknown origin) at 50 uM preincubated for 1 hr followed by denatured luciferase addition measured at 90 mins by bright glo luciferase refolding assay in presence of Hsp70/Hsp40/HOP relative to control; summary of the method: as §4
[12] = biological target: Heat shock protein HSP 90-beta (Homo sapiens) (UniProt P08238); assay: Inhibition of Hsp90 (unknown origin) at 50 uM preincubated for 1 hr followed by denatured luciferase addition measured at 75 mins by bright glo luciferase refolding assay in presence of Hsp70/Hsp40/HOP relative to control; summary of the method: as §4
[13] = biological target: Heat shock protein HSP 90-beta (Homo sapiens) (UniProt P08238); assay: Inhibition of Hsp90 (unknown origin) at 50 uM preincubated for 1 hr followed by denatured luciferase addition measured at 60 mins by bright glo luciferase refolding assay in presence of Hsp70/Hsp40/HOP relative to control; summary of the method: as §4
[14] = biological target: Heat shock protein HSP 90-beta (Homo sapiens) (UniProt P08238); assay: Inhibition of Hsp90 (unknown origin) at 50 uM preincubated for 1 hr followed by denatured luciferase addition measured at 45 mins by bright glo luciferase refolding assay in presence of Hsp70/Hsp40/HOP relative to control; summary of the method: as §4
[15] = biological target: Heat shock protein HSP 90-beta (Homo sapiens) (UniProt P08238); assay: Inhibition of Hsp90 (unknown origin) at 50 uM preincubated for 1 hr followed by denatured luciferase addition measured at 30 mins by bright glo luciferase refolding assay in presence of Hsp70/Hsp40/HOP relative to control; summary of the method: as §4
[16] = biological target: Heat shock protein HSP 90-beta (Homo sapiens) (UniProt P08238); assay: Inhibition of Hsp90 (unknown origin) at 50 uM preincubated for 1 hr followed by denatured luciferase addition measured at 15 mins by bright glo luciferase refolding assay in presence of Hsp70/Hsp40/HOP relative to control; summary of the method: as §4
[17] = biological target: T1, Heat shock protein HSP 90 (Oryctolagus cuniculus) (UniProt P11500); assay: Inhibition of Hsp90 in rabbit reticulocyte lysate at 50 uM measured at 90 mins by bright glo luciferase refolding assay relative to control
T1 sequence (whole entry): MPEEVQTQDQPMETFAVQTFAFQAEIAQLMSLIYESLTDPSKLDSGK
Summary of the method: (§5)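 Heat-denatured firefly luciferase incubated in rabbit reticulocyte lysate, the complete lysate system; compound at 50μM; refolding followed over time by luciferase activity relative to control; n=3, mean±SEM.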

[18] = biological target: T1, Heat shock protein HSP 90 (Oryctolagus cuniculus); assay: Inhibition of Hsp90 in rabbit reticulocyte lysate at 50 uM measured at 75 mins by bright glo luciferase refolding assay relative to control; summary of the method: as §5
[19] = biological target: T1, Heat shock protein HSP 90 (Oryctolagus cuniculus); assay: Inhibition of Hsp90 in rabbit reticulocyte lysate at 50 uM measured at 60 mins by bright glo luciferase refolding assay relative to control; summary of the method: as §5
[20] = biological target: T1, Heat shock protein HSP 90 (Oryctolagus cuniculus); assay: Inhibition of Hsp90 in rabbit reticulocyte lysate at 50 uM measured at 45 mins by bright glo luciferase refolding assay relative to control; summary of the method: as §5
[21] = biological target: T1, Heat shock protein HSP 90 (Oryctolagus cuniculus); assay: Inhibition of Hsp90 in rabbit reticulocyte lysate at 50 uM measured at 30 mins by bright glo luciferase refolding assay relative to control; summary of the method: as §5
[22] = biological target: T1, Heat shock protein HSP 90 (Oryctolagus cuniculus); assay: Inhibition of Hsp90 in rabbit reticulocyte lysate at 50 uM measured at 15 mins by bright glo luciferase refolding assay relative to control; summary of the method: as §5
[23] = biological target: Heat shock protein HSP 90-beta (Homo sapiens) (UniProt P08238); assay: Binding affinity to human Hsp90 assessed as inhibition of interaction with His/GST-tagged recombinant co-chaperone TOM70 up to 10 uM preincubated for 1 hr followed by co-chaperone addition measured after 1 hr by Western blotting analysis
Summary of the method: (§6)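 In vitro binding assay: pure native hsp90 combined with individual purified TPR co-chaperones (Unc45, CHIP, TOM70, Cyp40, FKBP51, FKBP52), with compound added in increasing amounts up to 5 or 10 μM. Co-chaperone–hsp90 association was scored against the compound-free condition.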

[24] = biological target: Heat shock protein HSP 90-beta (Homo sapiens) (UniProt P08238); assay: Binding affinity to human Hsp90 assessed as inhibition of interaction with His/GST-tagged recombinant co-chaperone CHIP up to 10 uM preincubated for 1 hr followed by co-chaperone addition measured after 1 hr by Western blotting analysis; summary of the method: as §6
[25] = biological target: Heat shock protein HSP 90-beta (Homo sapiens) (UniProt P08238); assay: Binding affinity to human Hsp90 assessed as inhibition of interaction with His/GST-tagged recombinant co-chaperone Unc45 up to 10 uM preincubated for 1 hr followed by co-chaperone addition measured after 1 hr by Western blotting analysis; summary of the method: as §6
[26] = biological target: Heat shock protein HSP 90-beta (Homo sapiens) (UniProt P08238); assay: Binding affinity to human Hsp90 assessed as inhibition of interaction with His/GST-tagged recombinant co-chaperone CYP40 up to 10 uM preincubated for 1 hr followed by co-chaperone addition measured after 1 hr by Western blotting analysis; summary of the method: as §6
[27] = biological target: Heat shock protein HSP 90-beta (Homo sapiens) (UniProt P08238); assay: Inhibition of human Hsp90 assessed as disruption of interaction with recombinant p23 up to 10 uM by Western blotting analysis
[28] = biological target: Heat shock protein HSP 90-beta (Homo sapiens) (UniProt P08238); assay: Inhibition of Hsp90 in human HeLa cells assessed as downregulation of FKBP52 protein level at 40 uM after 30 hours by Western blotting analysis in presence of proteasome inhibitor MG-132; format: cell-based
[29] = biological target: Heat shock protein HSP 90-beta (Homo sapiens) (UniProt P08238); assay: Inhibition of Hsp90 in human HeLa cells assessed as downregulation of FKBP51 protein level at 40 uM after 30 hours by Western blotting analysis in presence of proteasome inhibitor MG-132; format: cell-based
[30] = biological target: Heat shock protein HSP 90-beta (Homo sapiens) (UniProt P08238); assay: Inhibition of Hsp90 in human HeLa cells assessed as downregulation of glucocorticoid receptor protein level at 40 uM after 30 hours by Western blotting analysis in presence of proteasome inhibitor MG-132; format: cell-based
[31] = biological target: Heat shock protein HSP 90-beta (Homo sapiens) (UniProt P08238); assay: Binding affinity to human Hsp90 assessed as inhibition of interaction with His/GST-tagged recombinant co-chaperone FKBP51 up to 10 uM preincubated for 1 hr followed by co-chaperone addition measured after 1 hr by Western blotting analysis; summary of the method: as §6
[32] = biological target: Heat shock protein HSP 90-beta (Homo sapiens) (UniProt P08238); assay: Inhibition of Hsp90 (unknown origin) at 50 uM preincubated for 1 hr followed by denatured luciferase addition measured after 2 hrs by bright glo luciferase refolding assay in presence of Hsp70/Hsp40/HOP relative to control
Summary of the method: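 Purified refolding system: heat-denatured firefly luciferase incubated with 0.5 μM hsp90, 1 μM hsp70, 0.2 μM hsp40 and 0.1 μM HOP plus test agent (1 μM or 50 μM). Luciferase activity was followed over time up to 2 h and expressed relative to control. n=3, mean±SEM.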

Sequence of Heat shock protein HSP 90-beta (Homo sapiens) (P08238 whole entry): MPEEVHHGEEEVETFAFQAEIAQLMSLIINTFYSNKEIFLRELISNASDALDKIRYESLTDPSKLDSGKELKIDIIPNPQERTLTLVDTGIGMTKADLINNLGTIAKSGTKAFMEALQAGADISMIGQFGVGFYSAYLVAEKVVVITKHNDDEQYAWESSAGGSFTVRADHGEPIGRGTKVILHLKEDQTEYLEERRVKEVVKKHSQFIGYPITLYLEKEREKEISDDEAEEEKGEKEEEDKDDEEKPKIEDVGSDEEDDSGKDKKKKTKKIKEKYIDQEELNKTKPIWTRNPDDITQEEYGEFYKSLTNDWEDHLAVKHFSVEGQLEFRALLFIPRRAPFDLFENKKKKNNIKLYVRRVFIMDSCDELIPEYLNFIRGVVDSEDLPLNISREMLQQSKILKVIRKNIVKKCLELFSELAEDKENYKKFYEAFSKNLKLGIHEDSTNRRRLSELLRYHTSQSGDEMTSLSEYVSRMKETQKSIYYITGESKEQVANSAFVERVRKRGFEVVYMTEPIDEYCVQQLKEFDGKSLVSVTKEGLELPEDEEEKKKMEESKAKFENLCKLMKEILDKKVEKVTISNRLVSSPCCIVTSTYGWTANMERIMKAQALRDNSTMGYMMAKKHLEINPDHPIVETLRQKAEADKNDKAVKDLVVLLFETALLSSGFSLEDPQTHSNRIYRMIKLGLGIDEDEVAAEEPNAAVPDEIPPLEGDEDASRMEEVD

Compound	inhibition [6]	inhibition [7]	inhibition [8]	RLU [9]	RLU [10]	RLU [11]	RLU [12]	RLU [13]	RLU [14]	RLU [15]	RLU [16]	RLU [17]	RLU [18]	RLU [19]	RLU [20]	RLU [21]	RLU [22]	other results
CO[C@H]1[C@H](OC(=O)c2ccc(C)[nH]2)[C@H](O)[C@@H](Oc2ccc3c(O)c(NC(=O)c4c[nH]c(C(=O)Nc5c(O)c6ccc(O[C@H]7OC(C)(C)[C@@H](OC)[C@H](OC(=O)c8ccc(C)[nH]8)[C@@H]7O)c(C)c6oc5=O)c4C)c(=O)oc3c2C)OC1(C)C	50%	50%	Active	417	467	520	540	497	498	565	519	25400	22000	19200	15500	10600	4670	inhibition [1]: Active; inhibition [2]: Active; inhibition [3]: Active; inhibition [4]: Active; inhibition [5]: Active
CC(C)C[C@@H]1NC(=O)[C@H](C(C)C)N(C)C(=O)[C@@H](CC(C)C)NC(=O)[C@@H](Cc2ccccc2)NC(=O)[C@@H]([C@H](OCc2ccccc2)c2ccccc2)NC1=O (HELM PEPTIDE1{[O=C([C@H](N[*:1])[C@H](OCc1ccccc1)c1ccccc1)[*:2]].[dF].[dL].[meV].L}$PEPTIDE1,PEPTIDE1,1:R1-5:R2$$$V2.0)	50%	50%	Active	9190	8800	8670	7810	6340	5700	4360	3800	29600	25300	21800	16800	10800	5240	inhibition [23]: Active; inhibition [24]: Active; inhibition [25]: Active; inhibition [26]: Active; inhibition [27]: Active; inhibition [28]: Active; inhibition [29]: Active; inhibition [30]: Active; inhibition [31]: Active; inhibition [32]: 55%
